The target of assay [1] is Somatostatin receptor type 1 (Homo sapiens, UniProt P30872). Nature of the assay: In vitro inhibition of [125I][Leu8,D-Trp22,Tyr25] somatostatin 28 binding to human somatostatin receptor type 1 expressed in CHO-K1 cells; (n=3). Format: cell-based.
In assay [2] the target is Somatostatin receptor type 4 (Homo sapiens, UniProt P31391). Nature of the assay: In vitro inhibition of [125I][Leu8,D-Trp22,Tyr25] somatostatin 28 binding to human somatostatin receptor type 4 expressed in CCL39 cells; (n=3). Format: cell-based. The method in brief:
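Membrane pellets from CCL39 cells stably expressing hsst4 were sectioned onto slides for receptor autoradiography. Full displacement of the universal somatostatin radioligand used unlabeled peptide at 0.1–1000 nM, with somatostatin 28 run in parallel at the same concentrations. Values are mean ± SD.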

The target in assay [3] is Somatostatin receptor type 2 (Homo sapiens, UniProt P30874). Nature of the assay: In vitro inhibition of [125I][Leu8,D-Trp22,Tyr25] somatostatin 28 binding to human somatostatin receptor type 2 expressed in CCL39 cells; (n=3). Format: cell-based.
Chain of Somatostatin receptor type 2 (P30874 whole entry): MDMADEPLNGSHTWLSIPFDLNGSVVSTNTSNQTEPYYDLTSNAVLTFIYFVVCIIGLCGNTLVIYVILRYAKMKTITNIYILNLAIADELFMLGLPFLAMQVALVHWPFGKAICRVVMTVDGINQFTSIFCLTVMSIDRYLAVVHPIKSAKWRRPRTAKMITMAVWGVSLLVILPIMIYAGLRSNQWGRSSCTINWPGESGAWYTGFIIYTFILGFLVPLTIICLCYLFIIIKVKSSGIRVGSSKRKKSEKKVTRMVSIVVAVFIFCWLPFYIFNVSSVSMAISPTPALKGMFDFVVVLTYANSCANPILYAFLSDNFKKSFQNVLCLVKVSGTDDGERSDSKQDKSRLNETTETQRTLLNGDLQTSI
Assay [4] has as its target Somatostatin receptor type 3 (Homo sapiens, UniProt P32745). Nature of the assay: In vitro inhibition of [125I][Leu8,D-Trp22,Tyr25] somatostatin 28 binding to human somatostatin receptor type 3 expressed in CCL39 cells; (n=3). Format: cell-based.
Assay [5] addresses Somatostatin receptor type 5 (Homo sapiens, UniProt P35346). Description: In vitro inhibition of [125I][Leu8,D-Trp22,Tyr25] somatostatin 28 binding to human somatostatin receptor type 5 expressed in CHO-K1 cells; (n=3). In kind it is cell-based.
The target of assay [6] is Somatostatin receptor type 2 (Rattus norvegicus) (UniProt P30680). Nature of the assay: In vivo tumor accumulation was determined in nude mice bearing rat pancreatic AR42J tumor cell expressed with somatostatin receptor type 2;60 min p.i.; (n=3-5). In kind it is functional, organism-based. The following applies: AR-42J. An outline of the steps:
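Female Swiss nu/nu mice, 6–8 weeks, were inoculated s.c. in the flank with (2.5–5) × 10⁶ AR42J cells in serum-free RPMI 1640 and used after 10 days (tumors 150–500 mg). About 370 kBq of radioiodinated peptide in 100 µL PBS pH 7.4 was given i.v. into the tail vein. Tumor was excised 60 min p.i. and gamma-counted; results are % ID/g.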

[7] abbreviates: tested as the 123I-labelled form.

Chain of Somatostatin receptor type 3 (P32745 whole entry): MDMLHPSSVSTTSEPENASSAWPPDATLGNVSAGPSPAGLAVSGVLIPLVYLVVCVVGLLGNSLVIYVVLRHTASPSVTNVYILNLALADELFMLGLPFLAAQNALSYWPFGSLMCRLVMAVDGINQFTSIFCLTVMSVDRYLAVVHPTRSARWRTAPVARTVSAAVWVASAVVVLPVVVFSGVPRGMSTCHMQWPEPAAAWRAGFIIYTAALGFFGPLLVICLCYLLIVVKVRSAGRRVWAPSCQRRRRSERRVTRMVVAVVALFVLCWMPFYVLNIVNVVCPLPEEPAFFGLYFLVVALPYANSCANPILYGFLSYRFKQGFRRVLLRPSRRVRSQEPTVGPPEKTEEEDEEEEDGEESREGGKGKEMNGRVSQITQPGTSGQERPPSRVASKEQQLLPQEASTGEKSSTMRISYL
Chain of Somatostatin receptor type 1 (P30872 whole entry): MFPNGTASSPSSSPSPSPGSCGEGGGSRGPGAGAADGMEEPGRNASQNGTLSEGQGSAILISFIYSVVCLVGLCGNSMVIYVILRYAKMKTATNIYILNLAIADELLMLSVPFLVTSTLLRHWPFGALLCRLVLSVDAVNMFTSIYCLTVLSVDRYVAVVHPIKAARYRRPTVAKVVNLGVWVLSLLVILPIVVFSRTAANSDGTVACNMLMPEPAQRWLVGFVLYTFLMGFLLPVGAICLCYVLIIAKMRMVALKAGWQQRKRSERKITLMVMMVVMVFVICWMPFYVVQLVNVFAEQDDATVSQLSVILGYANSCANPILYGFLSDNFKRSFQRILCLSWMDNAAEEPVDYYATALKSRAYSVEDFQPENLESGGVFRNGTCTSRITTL
Chain of Somatostatin receptor type 2 (Rattus norvegicus) (P30680 whole entry): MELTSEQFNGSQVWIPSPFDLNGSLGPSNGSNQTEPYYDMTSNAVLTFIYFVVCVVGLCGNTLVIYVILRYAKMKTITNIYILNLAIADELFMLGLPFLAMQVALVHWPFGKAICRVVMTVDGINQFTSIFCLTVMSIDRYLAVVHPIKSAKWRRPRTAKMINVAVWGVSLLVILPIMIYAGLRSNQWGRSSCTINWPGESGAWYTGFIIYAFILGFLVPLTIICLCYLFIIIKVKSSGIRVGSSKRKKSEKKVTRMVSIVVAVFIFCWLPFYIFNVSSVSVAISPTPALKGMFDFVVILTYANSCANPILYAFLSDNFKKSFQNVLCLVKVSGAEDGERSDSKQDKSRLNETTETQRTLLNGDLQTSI
Chain of Somatostatin receptor type 5 (P35346 whole entry): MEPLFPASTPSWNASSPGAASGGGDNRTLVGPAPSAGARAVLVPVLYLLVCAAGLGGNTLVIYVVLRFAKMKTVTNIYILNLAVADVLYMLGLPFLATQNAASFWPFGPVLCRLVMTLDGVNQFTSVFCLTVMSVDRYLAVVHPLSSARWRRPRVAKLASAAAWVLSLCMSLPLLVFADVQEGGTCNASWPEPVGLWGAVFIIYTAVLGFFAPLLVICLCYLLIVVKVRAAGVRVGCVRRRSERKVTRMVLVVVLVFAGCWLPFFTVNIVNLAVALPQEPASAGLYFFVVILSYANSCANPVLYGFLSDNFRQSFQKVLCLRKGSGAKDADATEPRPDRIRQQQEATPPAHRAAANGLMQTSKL
Chain of Somatostatin receptor type 4 (P31391 whole entry): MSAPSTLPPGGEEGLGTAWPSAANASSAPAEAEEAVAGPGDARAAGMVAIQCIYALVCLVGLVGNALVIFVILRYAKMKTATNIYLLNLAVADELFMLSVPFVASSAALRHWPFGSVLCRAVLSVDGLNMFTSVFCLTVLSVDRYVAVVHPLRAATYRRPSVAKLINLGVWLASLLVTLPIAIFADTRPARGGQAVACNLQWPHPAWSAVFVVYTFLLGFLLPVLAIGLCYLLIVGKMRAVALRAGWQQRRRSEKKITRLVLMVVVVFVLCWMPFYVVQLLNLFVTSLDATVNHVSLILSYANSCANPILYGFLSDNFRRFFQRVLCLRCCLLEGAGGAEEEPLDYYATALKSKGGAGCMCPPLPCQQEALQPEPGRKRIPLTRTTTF

In general, IC50 refers to the concentration needed to halve the response being measured. Turning to `C[C@@H](O)[C@@H]1NC(=O)[C@H](CCCCN)NC(=O)[C@@H](Cc2c[nH]c3ccccc23)NC(=O)[C@H](Cc2ccc(O)c(I)c2)NC(=O)[C@@H](NC(=O)[C@@H](Cc2ccccc2)NC[C@]2(O)OC[C@H](O)[C@@H](O)[C@@H]2O)CSSC[C@@H](C(=O)N[C@H](CO)[C@@H](C)O)NC1=O`, the concentration for half-maximal inhibition (IC50) in assay [1] (cho-k1) was over 1000 nM; in assay [2] it was 837 nM; in assay [3] it was 2.2 nM; in assay [4] (ccl39), 357 nM; in assay [5], 64 nM.
Take `C[C@@H](O)[C@H](NC(=O)[C@@H]1CSSC[C@H](NC(=O)[C@H](Cc2ccccc2)NC[C@]2(O)OC[C@H](O)[C@@H](O[C@@H]3O[C@@H](CO)[C@@H](O)[C@H](O)[C@@H]3O)[C@@H]2O)C(=O)N[C@@H](Cc2ccc(O)c(I)c2)C(=O)N[C@H](Cc2c[nH]c3ccccc23)C(=O)N[C@@H](CCCCN)C(=O)N[C@@H]([C@@H](C)O)C(=O)N1)C(=O)O`: in assay [6] (setting [7]), the ID/g came to 11.2%.
Take `C[C@@H](O)[C@H](NC(=O)[C@@H]1CSSC[C@H](NC(=O)[C@@H](Cc2ccccc2)NC(=O)CCS[C@@H]2O[C@@H](CO)[C@@H](O)[C@H](O)[C@@H]2O)C(=O)N[C@@H](Cc2ccc(O)c(I)c2)C(=O)N[C@H](Cc2c[nH]c3ccccc23)C(=O)N[C@@H](CCCCN)C(=O)N[C@@H]([C@@H](C)O)C(=O)N1)C(=O)O`: the 50% inhibitory concentration (IC50) in assay [1] (cho-k1) was over 1000 nM; in assay [2], 356 nM; in assay [4] (ccl39) it was 398 nM; in assay [5] it was 310 nM.
In turn, `C[C@@H](O)[C@H](CO)NC(=O)[C@@H]1CSSC[C@H](NC(=O)[C@H](Cc2ccccc2)NC[C@]2(O)OC[C@H](O)[C@@H](O)[C@@H]2O)C(=O)N[C@@H](Cc2ccc(O)c(I)c2)C(=O)N[C@H](Cc2c[nH]c3ccccc23)C(=O)N[C@@H](CCCCN)C(=O)N[C@@H]([C@@H](C)O)C(=O)N1` returned an ID/g in assay [6] (setting [7]) of 8.7%.
As to EDOTREOTIDE YTTRIUM, the concentration for half-maximal inhibition (IC50) in assay [1] (cho-k1) and in assay [2] was over 10000 nM in each case.
`C[C@@H](O)[C@H](NC(=O)[C@@H]1CSSC[C@H](NC(=O)[C@H](N)Cc2ccccc2)C(=O)N[C@@H](Cc2ccc(O)c(I)c2)C(=O)N[C@H](Cc2c[nH]c3ccccc23)C(=O)N[C@@H](CCCCN)C(=O)N[C@@H]([C@@H](C)O)C(=O)N1)C(=O)O` yielded an ID/g in assay [6] (setting [7]) of 21.2%.
Turning to `C[C@@H](O)[C@H](NC(=O)[C@@H]1CSSC[C@H](NC(=O)[C@@H](Cc2ccccc2)NC(=O)CCS[C@@H]2O[C@@H](CO)[C@H](O)[C@H](O)[C@@H]2O)C(=O)N[C@@H](Cc2ccc(O)c(I)c2)C(=O)N[C@H](Cc2c[nH]c3ccccc23)C(=O)N[C@@H](CCCCN)C(=O)N[C@@H]([C@@H](C)O)C(=O)N1)C(=O)O`, the IC50 in assay [1] (cho-k1) was over 1000 nM; in assay [2], 482 nM; in assay [4] (ccl39), 491 nM; in assay [5], 413 nM.
For `C[C@@H](O)[C@H](CO)NC(=O)[C@@H]1CSSC[C@H](NC(=O)[C@@H](Cc2ccccc2)NC[C@]2(O)OC[C@H](O)[C@@H](O[C@@H]3O[C@@H](CO)[C@@H](O[C@@H]4O[C@@H](CO)[C@@H](O)[C@H](O)[C@@H]4O)[C@H](O)[C@@H]3O)[C@@H]2O)C(=O)N[C@@H](Cc2ccc(O)c(I)c2)C(=O)N[C@H](Cc2c[nH]c3ccccc23)C(=O)N[C@@H](CCCCN)C(=O)N[C@@H]([C@@H](C)O)C(=O)N1`, the IC50 in assay [1] (cho-k1) is over 10000 nM; in assay [2], over 1000 nM; in assay [3] it was 1.1 nM; in assay [4] (ccl39), 210 nM; in assay [5] it was 110 nM.
The matching figures for `C[C@@H](O)[C@H](NC(=O)[C@@H]1CSSC[C@H](NC(=O)[C@@H](Cc2ccccc2)NC[C@]2(O)OC[C@H](O)[C@@H](O[C@@H]3O[C@@H](CO)[C@@H](O)[C@H](O)[C@@H]3O)[C@@H]2O)C(=O)N[C@@H](Cc2ccc(O)c(I)c2)C(=O)N[C@H](Cc2c[nH]c3ccccc23)C(=O)N[C@@H](CCCCN)C(=O)N[C@@H]([C@@H](C)O)C(=O)N1)C(=O)O`: over 10000 nM, 797 nM, 0.78 nM, 757 nM and 210 nM.
GALLIUM OXODOTREOTIDE: the IC50 in assay [1] (cho-k1) is over 10000 nM; in assay [2] it was 300 nM; in assay [3] it was 0.2 nM; in assay [4] (ccl39), over 1000 nM; in assay [5], 377 nM.
As for `C[C@@H](O)[C@H](NC(=O)[C@@H]1CSSC[C@H](NC(=O)[C@@H](Cc2ccccc2)NC[C@@]2(O)OC[C@@H](O)[C@@H](O)[C@@H]2O)C(=O)N[C@@H](Cc2ccc(O)c(I)c2)C(=O)N[C@H](Cc2c[nH]c3ccccc23)C(=O)N[C@@H](CCCCN)C(=O)N[C@@H]([C@@H](C)O)C(=O)N1)C(=O)O`, the IC50 in assay [1] (cho-k1) was over 1000 nM; in assay [2], 1030 nM; in assay [3] it was 2 nM; in assay [4] (ccl39), over 1000 nM; in assay [5], 521 nM.
In turn, `C[C@@H](O)[C@H](CO)NC(=O)[C@@H]1CSSC[C@H](NC(=O)[C@@H](N)Cc2ccccc2)C(=O)N[C@@H](Cc2ccc(O)c(I)c2)C(=O)N[C@H](Cc2c[nH]c3ccccc23)C(=O)N[C@@H](CCCCN)C(=O)N[C@@H]([C@@H](C)O)C(=O)N1` yielded an ID/g in assay [6] (tested as the 125I-labelled form) of 5.5%.
Regarding `C[C@@H](O)[C@H](NC(=O)[C@@H]1CSSC[C@H](NC(=O)[C@H](Cc2ccccc2)NC[C@]2(O)OC[C@H](O)[C@@H](O[C@@H]3O[C@@H](CO)[C@@H](O[C@@H]4O[C@@H](CO)[C@@H](O)[C@H](O)[C@@H]4O)[C@H](O)[C@@H]3O)[C@@H]2O)C(=O)N[C@@H](Cc2ccc(O)c(I)c2)C(=O)N[C@H](Cc2c[nH]c3ccccc23)C(=O)N[C@@H](CCCCN)C(=O)N[C@@H]([C@@H](C)O)C(=O)N1)C(=O)O`, the ID/g in assay [6] (setting [7]) was found to be 25.1%.
For `C[C@@H](O)[C@H](NC(=O)[C@@H]1CSSC[C@H](NC(=O)[C@@H](Cc2ccccc2)NC[C@]2(O)OC[C@H](O)[C@@H](O[C@@H]3O[C@@H](CO)[C@@H](O[C@@H]4O[C@@H](CO)[C@@H](O)[C@H](O)[C@@H]4O)[C@H](O)[C@@H]3O)[C@@H]2O)C(=O)N[C@@H](Cc2ccc(O)c(I)c2)C(=O)N[C@H](Cc2c[nH]c3ccccc23)C(=O)N[C@@H](CCCCN)C(=O)N[C@@H]([C@@H](C)O)C(=O)N1)C(=O)O`, the IC50 is over 10000 nM in assay [1] (cho-k1); 823 nM in assay [2]; 0.95 nM in assay [3]; 823 nM in assay [4] (ccl39); 327 nM in assay [5].
Compound `C[C@@H](O)[C@H](CO)NC(=O)[C@@H]1CSSC[C@H](NC(=O)[C@H](Cc2ccccc2)NC[C@]2(O)OC[C@H](O)[C@@H](O[C@@H]3O[C@@H](CO)[C@@H](O[C@@H]4O[C@@H](CO)[C@@H](O)[C@H](O)[C@@H]4O)[C@H](O)[C@@H]3O)[C@@H]2O)C(=O)N[C@@H](Cc2ccc(O)c(I)c2)C(=O)N[C@H](Cc2c[nH]c3ccccc23)C(=O)N[C@@H](CCCCN)C(=O)N[C@@H]([C@@H](C)O)C(=O)N1` came in with an ID/g in assay [6] (setting [7]) of 4.9%.
For the compound `C[C@@H](O)[C@H](NC(=O)[C@@H]1CSSC[C@H](NC(=O)[C@@H](Cc2ccccc2)NC(=O)CN2CCN(CC(=O)O)CCN(CC(=O)O)CCN(CC(=O)O)CC2)C(=O)N[C@@H](Cc2ccc(O)cc2)C(=O)N[C@H](Cc2c[nH]c3ccccc23)C(=O)N[C@@H](CCCCN)C(=O)N[C@@H]([C@@H](C)O)C(=O)N1)C(=O)O`, the IC50 in assay [1] was over 10000 nM; in assay [4], over 1000 nM.
The compound `C[C@@H](O)[C@H](CO)NC(=O)[C@@H]1CSSC[C@H](NC(=O)[C@H](Cc2ccccc2)NC[C@]2(O)OC[C@H](O)[C@@H](O[C@@H]3O[C@@H](CO)[C@@H](O)[C@H](O)[C@@H]3O)[C@@H]2O)C(=O)N[C@@H](Cc2ccc(O)c(I)c2)C(=O)N[C@H](Cc2c[nH]c3ccccc23)C(=O)N[C@@H](CCCCN)C(=O)N[C@@H]([C@@H](C)O)C(=O)N1` showed an ID/g in assay [6] (setting [7]) of 5.2%.
In the case of `C[C@@H](O)[C@H](CO)NC(=O)[C@@H]1CSSC[C@H](NC(=O)[C@@H](Cc2ccccc2)NC[C@]2(O)OC[C@H](O)[C@@H](O[C@@H]3O[C@@H](CO)[C@@H](O)[C@H](O)[C@@H]3O)[C@@H]2O)C(=O)N[C@@H](Cc2ccc(O)c(I)c2)C(=O)N[C@H](Cc2c[nH]c3ccccc23)C(=O)N[C@@H](CCCCN)C(=O)N[C@@H]([C@@H](C)O)C(=O)N1`, the IC50 in assay [1] (cho-k1) is over 10000 nM; in assay [2] it was over 1000 nM; in assay [3], 1.2 nM; in assay [4] (ccl39), 243 nM; in assay [5], 75 nM.
In assay [6] (setting [7]), `C[C@@H](O)[C@H](NC(=O)[C@@H]1CSSC[C@H](NC(=O)[C@@H](Cc2ccccc2)NC[C@H]2O[C@H](O)[C@H](O)[C@@H](O)[C@@H]2O)C(=O)N[C@@H](Cc2ccc(O)c(I)c2)C(=O)N[C@H](Cc2c[nH]c3ccccc23)C(=O)N[C@@H](CCCCN)C(=O)N[C@@H]([C@@H](C)O)C(=O)N1)C(=O)O` had an ID/g of 20.5%.

Source of the values: ChEMBL document CHEMBL1143592, “N-terminal sugar conjugation and C-terminal Thr-for-Thr(ol) exchange in radioiodinated Tyr3-octreotide: effect on cellular ligand trafficking in vitro and tumor accumulation in vivo” (J Med Chem, 2005).
